Source: PubChem BioAssay
N-glyco inh = blocks N-linked glycosylation in D54 reporter cells | D54 ERlucT glycosylation luciferase reporter, 24 h; percent of 100 nM tunicamycin response | reporter increase, % at 12.5 µM | 360,000 compounds, 0.23% hits | AID 588692;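 active = mean luciferase reporter signal, scaled so untreated is 0 and the glycosylation-blocking control 100, at or above a set limit in every replicate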;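 note: luciferase carries N-glycosylation sites so blocking glycosylation raises the light; 0% = median of neutral control wells and 100% = median of 100 nM tunicamycin wells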
MLL AF4-AF9 inh = blocks AF4 peptide binding to human AF9 | 350,000 compounds, 0.47% hits | AID 651704 | P42568 | AlphaScreen, biotin-AF4 peptide binding to FLAG-AF9 | inhibition, % at 10 µM;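 active = every replicate reaching a set inhibition limit, whatever the replicate mean, cut at about 25% in these data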;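 note: 0% = plate neutral control median and 100% = total signal loss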
Target sequence (P42568 whole entry, looked up): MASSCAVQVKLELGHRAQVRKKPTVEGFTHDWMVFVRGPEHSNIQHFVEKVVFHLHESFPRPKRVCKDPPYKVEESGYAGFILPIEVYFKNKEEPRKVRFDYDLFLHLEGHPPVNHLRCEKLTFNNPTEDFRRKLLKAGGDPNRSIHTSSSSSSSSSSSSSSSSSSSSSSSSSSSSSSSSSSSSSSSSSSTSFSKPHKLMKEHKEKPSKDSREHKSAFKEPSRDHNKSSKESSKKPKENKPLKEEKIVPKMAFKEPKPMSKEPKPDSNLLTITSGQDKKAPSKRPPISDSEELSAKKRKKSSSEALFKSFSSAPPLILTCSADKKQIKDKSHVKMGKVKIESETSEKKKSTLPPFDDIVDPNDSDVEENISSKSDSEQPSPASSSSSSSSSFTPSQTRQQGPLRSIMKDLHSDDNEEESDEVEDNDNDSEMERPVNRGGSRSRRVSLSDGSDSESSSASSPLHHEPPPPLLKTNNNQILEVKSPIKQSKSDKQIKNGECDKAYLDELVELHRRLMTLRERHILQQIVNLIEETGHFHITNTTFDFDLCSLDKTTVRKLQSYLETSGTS
Env fusion inh = blocks HIV Env-driven cell-cell fusion; HeLa-JRFL Env/CEM21 cell fusion, luciferase; inhibition, % at 12.3 µM; 360,000 compounds, 1.1% hits; AID 651610;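 active = mean replicate inhibition score of at least 50 and every replicate individually at or above 50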;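 note: 0% = plate neutral controls and 100% = maraviroc near 300 nM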
EWS-Fli block = inhibitors of EWS/Fli oncoprotein transcriptional activity; A673 NR0B1-luciferase reporter, viability-normalised; inhibition, % at 12.6 µM; 350,000 compounds, 0.67% hits; AID 651661;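 active = mean inhibition of at least 50% after viability correction, with every replicate also passing that limit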;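 note: firefly luciferase signal divided by Alamar Blue viability fluorescence both relative to DMSO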
FN deposit inh = fibronectin deposition inhibition; AH1F fibroblasts, Alexa488-fibronectin deposition fluorescence, overnight; inhibition, % at 12.6 µM; 350,000 compounds, 0.086% hits;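 active = mean inhibition across replicates of 30% or more, regardless of how many single replicates reach that level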;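 note: positive control wells lacked labelled fibronectin entirely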
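Material – AH1F fibroblast monolayer, labelled fibronectin deposition · Reagent – labelled fibronectin 24 nM · Timing – 1 h adhesion, overnight exposure · Measured by – fluorescence at 485 nm excitation, 525 nm emission · Read-out – inhibition of fibronectin deposition signal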
PAX8 reporter = lowers PAX8-driven luciferase in RMG-I cells | inhibition, % at 12.6 µM | RMG-I TPO-luciferase reporter, SteadyGlo, 24 h | 360,000 compounds, 1.2% hits;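 active = mean replicate inhibition at least 60% with every replicate also reaching 60%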;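 note: luciferase light reporting Pax8 driven TPO promoter activity; plate controls were median of neutral control wells for no effect and mitoxantrone controls for full effect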
Starred values were filed as active, the others as inactive; ? = inconclusive; nt = not tested or not shown; [ ] = dose if it differs, or a comment. A selection: hits, their analogues and other compounds. The true share with any hit is near 2.5%.

SMILES	N-glyco inh	MLL AF4-AF9 inh	Env fusion inh	EWS-Fli block	FN deposit inh	PAX8 reporter
C[C@@H]1CN([C@@H](C)CO)C(=O)c2c(c3ccccc3n2C)-c2ccccc2CO[C@H]1CN(C)S(=O)(=O)c1ccccc1F	nt	4	24[16.7 µM]	17	4	84*
CCCC1=Nc2cc(C(=O)NCCCOC(C)C)ccc2Sc2ccccc21	5	nt	-5	nt	-1	14
O=C(NCC[C@@H]1CC[C@H](NS(=O)(=O)c2ccccc2F)[C@H](CO)O1)c1ccc(F)cc1	nt	0	3[16.7 µM]	-6	-3	8
C[C@]12C(=O)N(c3ccccc3)C(=O)N1[C@@H]1c3ccccc3OC[C@@H]1[C@H]2c1ccccc1	2	-1	-7	-10	7	-14
Cc1cc(C)c2nc(NNC(=O)c3ccc(S(=O)(=O)N4CCc5ccccc5C4)cc3)sc2c1	-10	5	-122	7	6	62*
c1cc(CN2[C@@H]3CNC[C@H]2C3c2ccc(-c3ccncc3)cc2)cc(-c2ccncc2)c1 (stereo partly drawn)	nt	3	nt	7	3	nt
Cc1cccn2c(=O)c3cc(C(=O)NCC(C)C)sc3nc12	1	-3	-9	-18	1	13
COc1ccc(Cn2ccnc2)cc1Br	1	nt	-125	nt	nt	nt
COc1ccc(S(=O)(=O)Nc2ccc3c(c2)n(C)c(=O)n3C)cc1C	31*	2	-33	43	-7	6
O=C(C[C@@H]1CC[C@H]2[C@@H](COC[C@@H](O)CN2Cc2ccccc2F)O1)N1CCc2ccccc2C1	nt	0	nt	-1	-6	-4
Cc1cc[n+](C(C)C(=O)c2ccc(-c3ccccc3)cc2)cc1 (stereo not drawn)	-2	3	10	15	-9	69*
COc1ccc2c3c(n(C)c2c1)[C@H](CO)N(Cc1ccncc1)CC31CCN(C(=O)Cc2ccncc2)CC1	nt	-10	nt	8	nt	nt
C/C(=N/NC(=O)c1ccc(C)s1)c1cccc(NC(=O)COc2ccc(Cl)cc2Cl)c1	2	nt	nt	nt	nt	nt
COc1ccccc1-c1csc(C(NC(C)=O)c2cccc(F)c2)n1 (stereo not drawn)	33*	-2	-41	-16	3	-6
C[C@@H]1CN([C@H](C)CO)C(=O)c2cccc(NS(=O)(=O)c3cccs3)c2O[C@@H]1CN(C)Cc1ccc(C(F)(F)F)cc1	nt	0	84*[16.7 µM]	6	nt	-10
O=C1C(NS(=O)(=O)c2ccc(Br)cc2)=C(N2CCCCC2)C(=O)c2ccccc21	5	38*	23	-16	3	-14
Cn1nnnc1Sc1ncnc2scc(-c3ccc([N+](=O)[O-])cc3)c12	-21	14	-122	19	18	108*
C[C@H](CO)N1C[C@H](C)[C@H](CN(C)S(=O)(=O)c2ccc(Cl)cc2)Oc2ccc(NS(=O)(=O)c3ccccc3)cc2CC1=O	nt	nt	55*[16.7 µM]	8	nt	-25
O=C([C@H]1[C@H](CO)[C@H]2Cn3c(cccc3=O)[C@@H]1N2CC1CCCC1)N1CCCCC1	nt	3	nt	2	nt	-9
CN(C)CC(=O)N1CCCCN2[C@H](C1)[C@@H](c1ccc(/C=C/c3ccccc3)cc1)[C@@H]2CO	nt	1	nt	18	nt	52
O=C(O)c1cccc(S(=O)(=O)Nc2ccccc2Cc2ccccc2)c1	1	44*	19	4	2	3
CCCCN(CC)CCCNC(=S)Nc1ccc2nc(N3CCN(C)CC3)cc(C)c2c1	2	26*	-9	3	13	-18
CN(C)CC(=O)N[C@@H]1CC[C@@H](CCn2cc(C3CCCCC3)nn2)O[C@@H]1CO	nt	-3	7[16.7 µM]	0	-10	-12
S=C(Nc1ccccc1)Nc1ccc(OCc2ccc(Cl)cc2Cl)cc1	-7	nt	103*	nt	nt	nt
COCC(=O)N(C)C[C@H]1Oc2ncc(C3=CCCC3)cc2C(=O)N([C@@H](C)CO)C[C@H]1C	nt	-2	-7[16.7 µM]	-17	nt	-15
SMILES	N-glyco inh	MLL AF4-AF9 inh	Env fusion inh	EWS-Fli block	FN deposit inh	PAX8 reporter
CCOC(=O)[C@H]1[C@H]2COc3ccc(OC)cc3[C@@H]2N2C(=O)CN(Cc3ccc(Cl)cc3)C(=O)[C@@]12C	0	10	63*	6	6	-5
Cc1ccc(-c2nc(CS(=O)(=O)CC(=O)N3CCCCCC3)c(C)o2)cc1	1	?	51*	11	4	31
C#CCOCCOCCOCCNc1nc(N2CCN(C(=O)C([C@@H](C)O)n3cc([C@@H](N)CCCCN)nn3)CC2)nc(N2CCN(C(=O)[C@H](CO)n3cc([C@@H](N)C(C)C)nn3)CC2)n1 (stereo partly drawn)	3	54*	-22	7	7	-6
CN(/N=C/c1ccc(O)cc1O)c1nc(-c2ccccc2)cc(-c2ccccc2)n1	-1	6	nt	16	-6	158*
CC(=O)Nc1ccc(S(=O)(=O)NC2=C(N3CCN(Cc4ccccc4)CC3)C(=O)c3ccccc3C2=O)cc1	7	41*	32	-21	-2	-9
CCCNC(=O)C[C@@H]1C[C@@H]2c3cc(NC(=O)Nc4ccc(OC)cc4)ccc3O[C@@H]2[C@H](CO)O1	nt	3	nt	-2	-2	-26
CCc1ccn2cc(-c3cc(-c4ccccc4)no3)nc2c1	-20	nt	2	75*	16	83*
CC(C)NC(=O)Nc1ccc2c(c1)CC(=O)N([C@@H](C)CO)C[C@H](C)[C@H](CN(C)S(=O)(=O)c1ccc(F)cc1)O2	nt	1	nt	-1	nt	-27
Cc1ccccc1-c1cnc2c(c1)C(=O)N([C@@H](C)CO)C[C@H](C)[C@H](CN(C)CC1CCCCC1)O2	nt	0	nt	-3	nt	nt
C[C@H]1CN([C@@H](C)CO)S(=O)(=O)c2ccc(-c3cccc(C#N)c3)cc2O[C@@H]1CN(C)Cc1cccc(F)c1	nt	-2	24[16.7 µM]	30	-12	42
Nc1ncnc2c1ncn2[C@@H]1O[C@H](CO)[C@@H](O)[C@H]1O	1	-2	32	-7	nt	-10
Cc1ccc(Nc2nc(-c3ccc(O)c(O)c3)cs2)nc1	nt	42*	-16	-7	-12	-93
O=C(C=Cc1ccccc1)c1ccc([N+](=O)[O-])cc1	4	3	nt	0	-13	-17
CCN1CCCC(OC(=O)C(c2ccccc2)c2ccccc2)C1 (stereo not drawn)	-3	8	-20	2	-12	-8
COc1ccc(Cl)cc1NC(=O)CN(C)CC(=O)Nc1ccccc1-c1ccccc1	2	5	63*	5	13	19
C[C@H](CO)N1C[C@H](C)[C@H](CN(C)C(=O)Nc2ccccc2)Oc2ccc(NC(=O)CCC(F)(F)F)cc2CC1=O	nt	-4	7[16.7 µM]	-3	nt	-24
CCc1nc2ccccc2c(C(=O)OCC(=O)Nc2ccc(S(=O)(=O)N3CCOCC3)cc2)c1C	-3	nt	nt	nt	nt	nt
CCCNC(=O)N[C@@H]1C=C[C@H](CC(=O)NC2CCCCC2)O[C@@H]1CO	nt	-1	-8[16.7 µM]	8	-6	7
